UPR CHOP act – apoptotic UPR (CHOP) activation; 330,000 compounds, 0.34% hits; activation, % at 10 µM; CHO-CHOP luciferase reporter, luminescence; percent of tunicamycin response over DMSO baseline;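 active means at 10 µM dose, activation of 40% or more, normalized to positive control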;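 further: 100% = tunicamycin at 10 µg/mL and 0% = DMSO alone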
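assay system = CHO CHOP reporter cells | amount = 500 CHO-CHOP cells per well | buffer or medium = F12 with 10% FBS | incubation = 16-18 h cell attachment, then 6 h compound exposure, 37 °C | detection = luminescence read with Steady-Glo | read-out = percent activation relative to tunicamycin control | controls = tunicamycin high control, DMSO low control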
CSC inhib – cancer stem cell inhibition; cancer stem cell-like cells viability, luminescence; 300,000 compounds, 1.1% hits; AID 2717; inhibition, % at 7.5 µM; in the data active means inhibition above about 75%; tested in HMLE shEcad cells
T cruzi repl – blocks replication of Trypanosoma cruzi | T. cruzi beta-gal in NIH3T3, luminescence, 90 h | 300,000 compounds, 1.4% hits | inhibition, % (no concentration beside the values) | AID 1885;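 active means mean inhibition across valid replicates above about 55%, limit read from the data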;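 further: signal also drops with host cell toxicity which is not excluded here; 0% = plate median of DMSO wells and 100% = zero luminescence signal; higher percent means less beta-gal luminescence so fewer parasites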
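Incubation – ≥90 h infection period, 3 h prior cell attachment · System – NIH/3T3 fibroblasts plus reporter T. cruzi · Doses – compound pinned at 50 nL/well, DMSO · Read-out basis – percent inhibition of parasite-derived β-gal signal · Signal – luminescent β-galactosidase signal after 60 min lysis · Also added – 5000 T. cruzi trypomastigotes/well · Medium – Low-serum DMEM with 2% FBS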
UPR XBP1 act – activators of adaptive arm of unfolded protein response (XBP1); CHO-XBP1 luciferase reporter, IRE1-XBP1 UPR activation, luminescence; percent of tunicamycin response, DMSO as zero; activation, % at 20 µM; 330,000 compounds, 0.33% hits;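 active means versus positive control, 20 µM dose yields 30% or more activation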;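 further: 100% = tunicamycin at 10 µg/mL and 0% = DMSO only wells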
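Material – CHO cell line with stable XBP1 luciferase reporter · Buffer or medium – F12 plus 10% FBS · Compound – single point, 20 µM final compound, 1% DMSO · Schedule – 16-18 h cell attachment at 37 °C, then 6 h compound exposure · Signal – Steady-Glo luminescence read · Benchmarks – high control tunicamycin 10 µg/mL final, low control DMSO vehicle only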
Beta cell apopt – blocks beta cell apoptosis; INS-1E cytokine-induced death, ATP luminescence, 48 h; percent of positive-control rescue, neutral wells zero; protection from apoptosis, % (test concentration not listed); 300,000 compounds, 0.8% hits;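 active means Every replicate reaches about 75%, or at least half do and their mean reaches it too, limit read from the data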;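 further: 0% = cytokine-treated negative control wells and 100% = positive control rescue; higher means more ATP so stronger rescue from cytokine killing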
Mdm2-MdmX inh – disrupts the human Mdm2-MdmX interaction. 330,000 compounds, 3% hits. AID 485346. SaOS-2 split-luciferase Mdm2/MdmX complementation, luminescence. inhibition, % at 8 µM. O15151+Q00987;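 active means inhibition of at least 50% at 8 µM in the primary screen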
Target sequence (O15151 whole entry, looked up): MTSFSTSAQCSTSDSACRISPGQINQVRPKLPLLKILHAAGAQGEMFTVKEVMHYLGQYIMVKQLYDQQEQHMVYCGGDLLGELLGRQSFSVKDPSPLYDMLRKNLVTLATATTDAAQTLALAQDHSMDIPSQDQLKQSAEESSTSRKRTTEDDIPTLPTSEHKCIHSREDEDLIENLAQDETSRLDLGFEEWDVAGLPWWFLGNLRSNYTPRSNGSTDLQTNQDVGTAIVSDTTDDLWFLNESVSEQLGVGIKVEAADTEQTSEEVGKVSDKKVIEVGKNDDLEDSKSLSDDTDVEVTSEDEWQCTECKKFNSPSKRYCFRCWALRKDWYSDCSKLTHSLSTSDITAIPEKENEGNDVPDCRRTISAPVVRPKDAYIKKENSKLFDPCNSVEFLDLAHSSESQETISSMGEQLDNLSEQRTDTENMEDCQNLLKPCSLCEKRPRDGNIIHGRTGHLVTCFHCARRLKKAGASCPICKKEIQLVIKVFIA
Target sequence (Q00987 whole entry, looked up): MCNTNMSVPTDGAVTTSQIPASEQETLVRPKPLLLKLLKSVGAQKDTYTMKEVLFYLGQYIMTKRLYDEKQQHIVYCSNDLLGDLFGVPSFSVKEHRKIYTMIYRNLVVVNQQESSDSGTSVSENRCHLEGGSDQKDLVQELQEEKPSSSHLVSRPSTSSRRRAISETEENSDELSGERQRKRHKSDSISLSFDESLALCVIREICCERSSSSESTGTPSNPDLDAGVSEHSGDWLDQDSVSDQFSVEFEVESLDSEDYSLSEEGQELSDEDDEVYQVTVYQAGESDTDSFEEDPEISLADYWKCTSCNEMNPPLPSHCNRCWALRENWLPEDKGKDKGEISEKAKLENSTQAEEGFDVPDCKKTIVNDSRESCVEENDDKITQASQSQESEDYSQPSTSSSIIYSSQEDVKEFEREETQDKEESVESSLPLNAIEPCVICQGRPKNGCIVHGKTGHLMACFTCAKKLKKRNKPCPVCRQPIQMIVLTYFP
Mdm2-MdmX conf – human Mdm2/MdmX binding inhibition, confirmed; inhibition, % at 8 µM; luminescent assay; 10,000 compounds, 55% hits; shares compounds with Mdm2-MdmX inh; AID 489028; in the data active means inhibition above about 40%
Full FLuc ctr – inhibits full-length luciferase, flagging false Mdm2/MdmX hits; shares compounds with Mdm2-MdmX inh; SaOS-2 full-length luciferase counterscreen, luminescence; inhibition, % at 8 µM; 6,200 compounds, 77% hits;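 active means mean inhibition at 8 µM reaching about 37%, which flags the compound as non-specific, limit read from the data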;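 further: p53-null SaOS-2 cells with luciferase driven by a doxycycline-inducible promoter; compound on cells about two nights before reading with doxycycline added after day one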
The depositor's hits bear a star; u = inconclusive; x = no result shown. The list is not random: actives were taken first. Their share in the collection is about 5%.

SMILES | UPR CHOP act | CSC inhib | T cruzi repl | UPR XBP1 act | Beta cell apopt | Mdm2-MdmX inh | Mdm2-MdmX conf | Full FLuc ctr
COc1ccc(-c2cc(C(=O)N/N=C/c3sccc3C)c3ccccc3n2)c(OC)c1 | 0 | 49 | -20 | -1 | 11 | 88* | 87* | 31
CCOC(=O)c1c(NC(=O)c2cccs2)sc2c1CCCC2 | 0 | 8 | 0 | -2 | 0 | -3 | x | x
COC(=O)c1c(C)n(-c2ccc(OC)cc2)c2ccc(O)cc12 | -3 | x | 15 | -3 | 1 | 66* | 64* | 20
CCOC(=O)c1c(S(=O)(=O)Nc2ccccc2OCC)c(C)n(C)c1C | 0 | -5 | 6 | -1 | -5 | 11 | x | x
CCCCCCCNC(=O)C1(CC2CC(c3cccc(Br)c3)=NO2)CCNCC1 (stereo not drawn) | 7 | 159* | 12 | 14 | x | 100* | 85* | 60*
CCCCN(CC)CCNC(=O)c1cc2c(-c3ccc(Cl)cc3)nn(C)c2s1 | 3 | 112* | 57* | 3 | 20 | 58* | 33 | 31
CC(C)N(C(=O)[C@H]1C[C@H](CC(=O)NCCN2CCOCC2)C(=O)N2CCc3c([nH]c4cc(CCC(=O)N(C)C)ccc34)[C@]12C)C(C)C | 3 | x | x | 0 | x | 0 | x | x
CC(C)c1cccc(O)c(=O)c1 | 0 | 14 | -5 | 4 | -3 | 86* | 74* | 28
Cc1ccc(NC2CCCN(C(=O)c3ccc(-n4ccnc4)cc3)C2)cc1C (stereo not drawn) | -2 | -3 | 25 | -2 | -2 | -2 | x | x
COc1ccccc1Nc1nc(NCCCN(C)C)nc(N)c1[N+](=O)[O-] | 0 | -6 | 29 | 4 | 14 | 38 | x | x
C=CCN=C1NN=C(c2cc(C)n(CCOC)c2C)CS1 | -10 | -8 | -1 | -7 | -2 | 86* | 90* | 31
C/C(=N\N=C(N)N)c1ccc(Cl)c(Cl)c1 | -2 | 22 | 53 | -1 | -2 | 56* | 38 | x
CC(C)C(NC(=O)c1ccc(C(C)(C)C)cc1)C(=O)NCC1(N(C)C)CCCCC1 (stereo not drawn) | 0 | -11 | -1 | -5 | -20 | 16 | x | x
CC(C)(C)OC(=O)N[C@@H](Cc1ccccc1)c1nnc(S(=O)(=O)Cc2cccc(F)c2)o1 | -8 | u | -24 | -12 | 2 | 27 | x | x
N#Cc1c(-c2ccc(F)cc2)cc(-c2cccnc2)nc1N | 0 | -8 | -15 | 5 | 9 | 13 | x | x
O=C(Nc1ccc(Br)c(C(F)(F)F)c1)c1ccccc1 | 4 | 24 | 4 | 0 | 11 | -11 | x | x
O=C(Nc1ccc(Cl)cn1)c1ccc(-c2cc(Cl)ccc2Cl)o1 | -1 | 19 | 1 | -3 | -4 | 74* | 4 | x
CCCN1C(=O)C(=O)c2cc(Cl)ccc21 | 2 | 10 | x | 25 | -12 | 73* | 67* | 45*
CC1(C(=O)N/N=C/c2ccccc2)CC1(Cl)Cl (stereo not drawn) | 2 | -8 | 0 | -2 | -4 | 10 | x | x
O=C(Cc1ccc([N+](=O)[O-])cc1)Nc1cccc(C(=O)N2CCCCC2)c1 | 0 | -12 | x | 0 | 1 | 6 | x | x
O=c1c2ccccc2nc(/C=C/c2ccc(Br)cc2)n1CCCO | 2 | 25 | 0 | 5 | 8 | 31 | x | x
CCOC(=O)c1[nH]c2c(c1C)C(=O)CC(c1ccco1)C2 (stereo not drawn) | -2 | 60 | 3 | 10 | 33 | 60* | 59* | 84*
COc1ccc(OCCNC2CCCC2)cc1 | -1 | -14 | 11 | 1 | -4 | 20 | x | x
Cc1cc(C)c(C(=O)/C=C/c2cccs2)c(=O)[nH]1 | 2 | -16 | -23 | -2 | -6 | 23 | x | x
COc1cc(Br)cc(/C=C/c2ccc3cccc(O)c3n2)c1OC | 1 | 52 | 48 | 5 | 16 | 65* | 26 | x
SMILES | UPR CHOP act | CSC inhib | T cruzi repl | UPR XBP1 act | Beta cell apopt | Mdm2-MdmX inh | Mdm2-MdmX conf | Full FLuc ctr
CC(=O)c1ccc(NC(=O)CC(C)S(=O)(=O)c2ccc3c(c2)CCN3C(C)=O)cc1 (stereo not drawn) | 0 | -8 | -8 | -3 | -4 | -9 | x | x
O=C(NCc1ccccc1)C1=C[C@H](C2CCCCC2)C[C@H](OCc2ccc(CO)cc2)O1 | 3 | 34 | 1 | -4 | 36 | 51* | 63* | 60*
CCCC(=O)Nc1ccc(C(=O)n2ccc(C)n2)cc1 | 1 | -1 | -8 | 0 | -2 | 12 | x | x
O=S(=O)(NCC1CN(S(=O)(=O)c2c(F)cccc2F)C1)c1ccc2c(c1)OCCO2 | 0 | 3 | x | -6 | 12 | 0 | x | x
O=S(=O)(CCSc1ccccn1)c1nc2ccccc2s1 | 1 | 58 | 18 | 12 | -3 | 80* | 48* | 39*
Cc1nn(CC(=O)NCCCN2CCC(N3CCCCC3)CC2)c(=O)c2cc(-c3ccccc3)nn12 | 1 | -6 | 35 | 2 | 7 | 95* | 53* | 56*
C=CCn1c(C)cc(C2=NNC(=NC(C)(C)C)SC2)c1C | -8 | 33 | 49 | -6 | 25 | 88* | 93* | 80*
CCN1CCN(c2cc(C)c3cc(NC(=O)CCC(=O)Nc4ccc(OC)c(OC)c4)ccc3n2)CC1 | -1 | 1 | 13 | -1 | -6 | 11 | x | x
COc1ccc(-n2nnnc2SCC(=O)c2cccc(OC)c2)cc1 | 0 | 44 | -2 | -4 | 3 | 49 | x | x
Cc1cc(C)c2cc(CN(CCCN(C)C)C(=S)NCc3ccccc3)c(=O)[nH]c2c1 | 1 | 24 | 53 | 1 | 2 | 53* | 30 | x
CCOC(=O)CSCC(=O)Nc1c(C(=O)C2CC2)oc2ccccc12 | 1 | -10 | -5 | 6 | -8 | 8 | x | x
CCc1nc(Sc2nnnn2-c2ccccc2)c2c3c(sc2n1)CCCC3 | 1 | 16 | 15 | 0 | -8 | 93* | 84* | 52*
Cc1ccc(-c2nn3c(C)nnc3c3ccccc23)cc1S(=O)(=O)NC(C)(C)CO | -1 | -1 | -1 | 0 | x | 71* | 53* | 78*
COc1ccc(NC(=O)c2c(NC(=O)CCC(=O)O)sc(-c3ccccc3)c2C)cc1 | -2 | 2 | -6 | -5 | -5 | -1 | x | x
COc1cc(OC)c(OC)cc1/C=N/Nc1ncnc2c1[nH]c1ccccc12 | -1 | 25 | 7 | 11 | 12 | 84* | 55* | 12
CCC(=O)NC(c1cccs1)c1cc(Cl)c2cccnc2c1O (stereo not drawn) | 2 | 119* | 59* | 4 | 99* | 86* | 76* | 21

Source: PubChem BioAssay (several laboratories)
